mABHD4 FP: inhibitors of mouse ABHD4 | 0.54% of 370,000 active | Q8VD66 | purified mABHD4, FP-Rh probe fluorescence polarization | inhibition, % at 8.92 µM;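 active = inhibition exceeding the mean over every tested compound plus 3 SD, cut at about 30% in these data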;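 note: 0% = plate median of compound wells and 100% = S159A mutant with DMSO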
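Assay system: mABHD4 protein; medium: HEPES pH 7.0, NaCl, Pluronic buffer; dosing: 8.92 µM, single dose; schedule: 45 min + 60 min at 25 °C; signal: FP readout, ex 525 nm / em 598 nm; read-out: normalized percent inhibition of probe labeling; repeats: single replicate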
HTRA1 inh: blocks human HTRA1 serine peptidase; Q92743; recombinant HTRA1, FP-rhodamine activity-based probe, fluorescence polarization; inhibition, % at 5.96 µM; 0.5% of 340,000 active; in the data active = inhibition above about 36%;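 note: 0% = enzyme with DMSO and 100% = wells lacking enzyme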
Target sequence (Q92743 whole entry, looked up): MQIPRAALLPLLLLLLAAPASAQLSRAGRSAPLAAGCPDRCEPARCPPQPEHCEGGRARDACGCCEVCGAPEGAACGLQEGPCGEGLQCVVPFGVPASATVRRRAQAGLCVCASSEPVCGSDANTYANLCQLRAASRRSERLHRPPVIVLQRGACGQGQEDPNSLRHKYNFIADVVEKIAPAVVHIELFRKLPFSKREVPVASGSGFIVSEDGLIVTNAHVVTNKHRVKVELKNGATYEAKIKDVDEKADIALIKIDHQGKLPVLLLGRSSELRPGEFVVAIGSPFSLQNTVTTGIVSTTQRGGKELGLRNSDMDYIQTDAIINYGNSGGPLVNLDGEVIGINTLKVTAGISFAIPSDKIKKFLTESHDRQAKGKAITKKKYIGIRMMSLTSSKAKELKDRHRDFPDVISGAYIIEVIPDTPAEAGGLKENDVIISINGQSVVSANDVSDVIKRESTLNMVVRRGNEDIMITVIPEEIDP
SIAE inh: blocks human sialic acid acetylesterase; Q9HAT2; SIAE FP-Rh probe binding, fluorescence polarization; inhibition, % at 9.66 µM; 0.69% of 370,000 active; AID 1053197;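 active = inhibition above a cutoff: mean of compounds within the control limits plus 3 SD of those, cut at about 17% in these data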;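 note: 0% = plate median of compound wells and 100% = probe without SIAE protein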
Fam108B inh: blocks mouse Fam108B hydrolase in RBBP9 counter-screen. recombinant Fam108B, FP-Rh probe fluorescence polarization. inhibition, % at 9.51 µM. 0.33% of 300,000 active;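 active = inhibition above the screen mean inhibition plus 3 SD, computed separately per campaign, cut at about 18% in these data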;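 note: inhibitors lower polarization as less probe binds the enzyme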
TCR-CD3 inh: inhibitors of human TCR-CD3 interaction; TAMRA-labeled TCR probe fluorescence, biochemical; inhibition, % at 9.4 µM; 0.37% of 360,000 active; AID 651800; in the data active = inhibition above about 19%;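 note: recombinant mutant TCR 2C K166C tagged with TAMRA read by polarization; 0% = receptor in buffer alone and 100% = receptor with positive control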
PME-1 inh: blocks human protein phosphatase methylesterase 1; Q9Y570; recombinant PME-1, FP-Rh probe fluorescence polarization; inhibition, % at 5.9 µM; 0.53% of 320,000 active; AID 2130;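 active = inhibition above the campaign mean of all compounds plus 3 SD, cut at about 26% in these data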;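 note: competitive labeling of PME-1 active site by serine hydrolase directed probe; 0% = PME-1 with DMSO and 100% = wells lacking PME-1 enzyme; inhibitors block probe labeling so polarization falls and inhibition rises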
ABHD4 confirm: ABHD4 (mouse) inhibition, FP confirmation | shares compounds with mABHD4 FP | purified mABHD4, FP-Rh probe fluorescence polarization | inhibition, % at 8.92 µM | 55% of 1,800 active;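 active = mean inhibition across replicates above the hit cutoff set in the primary screen, cut at about 30% in these data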;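 note: 0% = wild-type ABHD4 with DMSO and 100% = catalytically dead S159A mutant with DMSO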
* marks the source's active call; other numbers are inactive results; · = no result shown; + = active, no number; ! = not active in a repeat. A selection: hits, their analogues and other compounds. The true share with any hit is near 1.8%.

SMILES	mABHD4 FP	HTRA1 inh	SIAE inh	Fam108B inh	TCR-CD3 inh	PME-1 inh	ABHD4 confirm
Cc1cc(-c2ccccc2)nc(N/N=C/c2ccccc2)n1	1	-5	-2	2	3	9	·
CC(C)(C)NC(=O)CN1C(=O)/C(=C/c2ccccc2)SC1=S	-3	2	2	4	-8	-3	·
COc1cc2c(cc1OC)C(=O)C(c1ccc3c(c1)OCO3)CC2 (configuration not stated)	0	-2	2	·	0	·	·
O=C(O)C1CCN(S(=O)(=O)c2ccc3[nH]ccc3c2)CC1	30*	1	0	·	0	·	29
CCCC[C@@H]1C(=O)N2N=Cc3cc4ccccc4cc3[C@H]2N2N=Cc3cc4ccccc4cc3[C@@H]12	-6	·	-7	·	·	·	·
CCOC(=O)c1c(-c2ccc(-c3ccccc3)cc2)csc1NC(=O)CNCCN(C)C	30*	30	11	1	-9	5	43*
COC(=O)C1=C(O)/C(=C\c2ccc(CNS(=O)(=O)c3ccccc3)o2)N=C1C	32*	8	15	7	17	-7	15
Cc1ccccc1N=Nc1c(N)[nH]n(-c2ccccc2)c1=O	34*	·	9	·	·	·	43*
Cc1cc(NN=Cc2ccccn2)nc2ccccc12	43*	·	2	·	-4	·	27
COc1ccc(OC)c(S(=O)(=O)N2CCCCC2C(=O)N2CCN(c3ccccc3F)CC2)c1 (configuration not stated)	6	·	6	·	·	·	·
C=CCN1C(=O)[C@@H](CC(=O)NCCCN2CCCC2=O)[C@]2(C(=O)OC)CCCCC=C12	-5	·	-5	·	·	·	·
COc1ccc(C(=O)N/N=C/c2c[nH]c3ccccc23)cc1	-3	0	0	-3	1	8	·
COc1cc(/C=C2/C(=O)NN(c3ccc(C)c(Cl)c3)C2=O)cc([N+](=O)[O-])c1O	63*	30	-2	·	-3	·	56*
COc1cc(Br)c(/C=C/c2ccc3cccc(O)c3n2)cc1OC	9	10	8	2	0	-1	·
Brc1ccc(-c2csc(N3CCNCC3)n2)cc1	61*	·	2	·	·	·	75*
C[C@@H]1ON(C)[C@H]2C[C@H]3c4[nH]c5c(-c6ccccc6)cccc5c4CCN3C(=O)[C@@H]12	7	·	2	·	-3	·	·
O=C(COC(=O)c1cc(S(=O)(=O)N2CCCC2)ccc1O)Nc1ccc(SC(F)F)cc1	31*	-23	-20	·	2	-5	17
CC(CN1CCC(O)CC1)c1ccccc1 (configuration not stated)	-9	3	-6	-8	-4	6	·
CCN(CC)S(=O)(=O)c1ccc2c(c1)NC(=O)C1CCCN21 (configuration not stated)	31*	-7	-8	0	-9	-6	44*
Cn1c(=O)c2c(nc(SCc3nn[nH]n3)n2Cc2ccccc2F)n(C)c1=O	+	8	6	·	5	·	7
CC1=C(CCN2CCN(C3CCCC3)C(CCO)C2)C(C)(C)CCC1 (configuration not stated)	61*	-9	2	3	-2	-5	-12
O=C(O)c1cc(N/N=C/c2c[nH]c3ccccc23)ccc1Cl	32*	1	8	6	-6	4	28
CCCCn1c(N)c(N(CC(C)C)C(=O)c2ccc(N3C(=O)CCC3=O)cc2)c(=O)[nH]c1=O	35*	-2	2	1	-2	-1	4
C/C(=N\Nc1nc2ccccc2[nH]1)c1ccccn1	36*	27	4	-3	-1	5	21
Cc1[nH]n(-c2ccccc2)c(=O)c1C(c1ccccc1[N+](=O)[O-])C(C#N)C#N (configuration not stated)	42*	14	14	5	4	2	38*
SMILES	mABHD4 FP	HTRA1 inh	SIAE inh	Fam108B inh	TCR-CD3 inh	PME-1 inh	ABHD4 confirm
O=C(/C=C/c1ccc([N+](=O)[O-])cc1)Nc1cccc(C(=O)Nc2ccccc2C(=O)O)c1	-24	-19	-9	-5	4	-29	·
CCCCNc1c(-c2ccc(Sc3ccc(OC)cc3)cc2)nc2cc(C)ccn12	39*	17	15	·	-4	·	39*
CCCCNc1c(-c2ccc(OC)c(SC(C)CC)c2)nc2ccc(C)cn12 (configuration not stated)	34*!	-12	12	·	-5	·	38*
Cn1ccc2c(/C=C/c3ccc(F)cc3)cc3c(c21)C1CCC3C1 (configuration not stated)	45*	·	6	·	-1	·	38*
CCOc1cc(/C=C2\N=C(SCC)SC2=O)cc([N+](=O)[O-])c1OC(C)=O	42*	22	-2	14	-3	35*	83*
O=Cc1cc(OCc2ccccc2)ccc1[B-](F)(F)F	45*	0	8	·	5	·	43*
C#CCN1CC(N(C)CCOC(=O)c2occ3ccccc23)CS1(=O)=O (configuration not stated)	0	·	0	·	·	·	·
Nc1nc(-c2ccco2)c(-c2ccco2)s1	29	20	6	14	-1	1	·
Cc1ccc(C)c(S(=O)(=O)/N=C2\C=C(NS(=O)(=O)c3ccccc3)C(=O)c3ccccc32)c1	46*	13	-4	4	-7	5	58*
S=C(NCc1ccccc1)Nc1cccc(Cl)c1	-6	-25	13	1	-7	-2	·
O=C(CN1CCN(c2ccc(O)cc2)CC1)Nc1ccccc1C(=O)NCCc1ccccc1	32*	27	10	·	-6	7	21
CCCCOc1ccc2c(c1)C(=O)c1cc(O)ccc1-2	44*	35	9	16	5	13	54*
C#CCCN([C@H](C(=O)OC)C(C)C)S(=O)(=O)c1ccccc1Br	-3	·	2	·	·	·	·
COc1ccc(CC(=O)Nc2ccc(C)cc2S(=O)(=O)N2CCOCC2)cc1OC	4	·	7	·	·	·	·
c1ccc(-c2csc(Nc3ccc4c(c3)OCO4)n2)cc1	31*	·	10	·	1	·	27
C[C@@H]1C[C@H]2[C@@H](Cc3ccccc3)C(=O)N3[C@H](c4ccccc4)[C@H](C)C[C@H]3[C@@H](Cc3ccccc3)C(=O)N2[C@@H]1c1ccccc1	50*	·	9	·	·	·	39*
O=S1(=O)c2ccc(Br)cc2OC[C@@H](Cc2ccccc2)N1Cc1cn(Cc2ccc(Cl)cc2)nn1	-8	·	-1	·	·	·	·
Cc1cccc(Nc2nc(NCc3ccco3)c3ccccc3n2)c1	39*	-25	23*	7	6	8	46*
Cc1ccc(S(=O)(=O)c2nnn3c2nc(N2CCOCC2)c2ccccc23)cc1C	0	-17	-9	-1	5	5	·
